Measurements: ChEMBL document CHEMBL1128437, “Derivatives of 17-phenyl-18,19,20-trinorprostaglandin F2 alpha isopropyl ester: potential antiglaucoma agents” (J Med Chem, 1995)
“And” between values parts separate entries of the source, which are not always exact repeats. Equal values may be shown once.

Legend:
Felis catus [1] = species on record: Felis catus; test: The maximal difference in Intraocular Pressure (IOP) between treated and control eyes. The effect was tested in cats at a dose of 1.0 (ug/eye); type: functional
How it was run: (§1)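 Domestic female cats, 2–3 kg, trained for IOP measurement. One eye received a topical drop (20 µL) of drug in 0.9% NaCl with 0.5% polysorbate 80; the other eye received vehicle. IOP was read by pneumatonometer under oxibuprocain local anaesthesia before dosing and at 1, 3, 6 and 23 h. The maximal treated-minus-control difference was taken. Area between curves is the treated-eye AUC minus control-eye AUC, per animal.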

Felis catus [2] = species on record: Felis catus; test: The maximal difference in Intraocular Pressure (IOP) between treated and control eyes. The effect was tested in cats at a dose of 10.0 (ug/eye); type: functional; how it was run: as §1
Felis catus [3] = species on record: Felis catus; test: The maximal difference in Intraocular Pressure (IOP) between treated and control eyes. The effect was tested in cats at a dose of 3.0 (ug/eye); type: functional; how it was run: as §1
Felis catus [4] = species on record: Felis catus; test: The mean ocular irritation in the treated eyes. An arbitrary scale of from 0 to 3 was used, 0 indicates absence of irritation and 3 complete closure of the lids. The effect was tested in cats at a dose of 1.0 (ug/eye); type: functional
How it was run: (§2)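 Ocular irritation was scored in the treated eye of trained female cats, 2–3 kg. Drug was given as one topical 20 µL drop in 0.9% NaCl with 0.5% polysorbate 80. The contralateral eye got vehicle only.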

Felis catus [5] = species on record: Felis catus; test: The mean ocular irritation in the treated eyes. An arbitrary scale of from 0 to 3 was used, 0 indicates absence of irritation and 3 complete closure of the lids. The effect was tested in cats at a dose of 10.0 (ug/eye); type: functional; how it was run: as §2
Felis catus [6] = species on record: Felis catus; test: The mean ocular irritation in the treated eyes. An arbitrary scale of from 0 to 3 was used, 0 indicates absence of irritation and 3 complete closure of the lids. The effect was tested in cats at a dose of 3.0 (ug/eye); type: functional; how it was run: as §2
Felis catus [7] = species on record: Felis catus; test: The maximal difference in […] pupil diameter between treated and control eyes. The effect was tested in cats at a dose of 1.0 (ug/eye); type: functional
How it was run: (§3)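 Trained female cats, 2–3 kg, were dosed unilaterally with one 20 µL topical drop of drug in 0.9% NaCl/0.5% polysorbate 80, with vehicle in the contralateral eye. Horizontal pupil diameter was measured with a millimetre ruler under constant 10 lux illumination before dosing and at 1, 3, 6 and 23 h. Reported as maximal treated–control difference or as area between curves, per animal.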

Felis catus [8] = species on record: Felis catus; test: The maximal difference in […] pupil diameter between treated and control eyes. The effect was tested in cats at a dose of 10.0 (ug/eye); type: functional; how it was run: as §3
Felis catus [9] = species on record: Felis catus; test: The maximal difference in […] pupil diameter between treated and control eyes. The effect was tested in cats at a dose of 3.0 (ug/eye); type: functional; how it was run: as §3
Felis catus [10] = species on record: Felis catus; test: The mean area between curves for Intraocular Pressure (IOP) measured in treated and control eyes. The effect was tested in cats at a dose of 1.0 (ug/eye); type: functional; how it was run: as §1
Felis catus [11] = species on record: Felis catus; test: The mean area between curves for Intraocular Pressure (IOP) measured in treated and control eyes. The effect was tested in cats at a dose of 3.0 (ug/eye); type: functional; how it was run: as §1
Felis catus [12] = species on record: Felis catus; test: The mean area between curves for pupil diameter between treated and control eyes. The effect was tested in cats at a dose of 1.0 (ug/eye); type: functional; how it was run: as §3
Felis catus [13] = species on record: Felis catus; test: The mean area between curves for pupil diameter between treated and control eyes. The effect was tested in cats at a dose of 10.0 (ug/eye); type: functional; how it was run: as §3
Felis catus [14] = species on record: Felis catus; test: The mean area between curves for pupil diameter between treated and control eyes. The effect was tested in cats at a dose of 3.0 (ug/eye); type: functional; how it was run: as §3
Felis catus [15] = species on record: Felis catus; test: The mean area between curves for Intraocular Pressure (IOP) measured in treated and control eyes. The effect was tested in cats at a dose of 10.0 (ug/eye); type: functional; how it was run: as §1
Oryctolagus cuniculus [16] = species on record: Oryctolagus cuniculus; test: The maximal difference in conjunctival hyperemia between treated and control eyes. The effect was tested in rabbit at a dose of 0.1 (ug/eye)
Oryctolagus cuniculus [17] = species on record: Oryctolagus cuniculus; test: The maximal difference in conjunctival hyperemia between treated and control eyes. The effect was tested in rabbit at a dose of 0.5 (ug/eye)
Oryctolagus cuniculus [18] = species on record: Oryctolagus cuniculus; test: The mean area between curves for conjunctival hyperemia between treated and control eyes. The effect was tested in rabbit at a dose of 0.1 (ug/eye)
Oryctolagus cuniculus [19] = species on record: Oryctolagus cuniculus; test: The mean area between curves for conjunctival hyperemia between treated and control eyes. The effect was tested in rabbit at a dose of 0.5 (ug/eye)
Monkey [20] = test: The mean area between curves for Intraocular Pressure (IOP) measured in treated and control eyes. The effect was tested in monkey at a dose of 10.0 (ug/eye); type: functional, Cercopithecidae
How it was run: (§4)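 Cynomolgus monkeys trained for IOP measurement were sedated with ketamine (2–3 mg/kg) for transport and seated in restraint chairs under oxibuprocain local anaesthesia. One eye received a 10 µL drop of drug in 0.9% NaCl/0.5% polysorbate 80; the fellow eye received vehicle. IOP was read by pneumatonometer calibrated for monkey eyes before dosing and at 1, 2, 4 and 6 h. Matched-pair t test, n = 6.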

Monkey [21] = test: The mean area between curves for Intraocular Pressure (IOP) measured in treated and control eyes. The effect was tested in monkey at a dose of 3.0 (ug/eye); type: functional, Cercopithecidae; how it was run: as §4
Monkey [22] = test: The maximal difference in Intraocular Pressure (IOP) measured in treated and control eyes. The effect was tested in monkey at a dose of 10.0 (ug/eye); type: functional, Cercopithecidae; how it was run: as §4
Monkey [23] = test: The maximal difference in Intraocular Pressure (IOP) measured in treated and control eyes. The effect was tested in monkey at a dose of 3.0 (ug/eye); type: functional, Cercopithecidae; how it was run: as §4
Felis catus [24] = species on record: Felis catus; test: Concentration giving half-maximal contraction of the cat iris sphincter muscle was determined in vitro; type: functional
How it was run: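 Compounds were tested as hydrolysed free acids on isolated cat iris sphincter in organ baths. Bath solution was bicarbonate physiological saline with glucose plus indomethacin 2.8 × 10⁻⁶ M, atropine 10⁻⁷ M and propranolol 10⁻⁶ M. Resting tension was 150 mg, with at least 30 min equilibration. Cumulative dosing was at 5–10 min intervals. Isometric contraction was normalised to each tissue's maximum, averaged over four preparations, and fitted with a Hill equation for EC50.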

Monkey [25] = test: The maximal difference in Intraocular Pressure (IOP) measured in treated and control eyes. The effect was tested in monkey at a dose of 1.0 (ug/eye); type: functional, Cercopithecidae; how it was run: as §4
Monkey [26] = test: The mean area between curves for Intraocular Pressure (IOP) measured in treated and control eyes. The effect was tested in monkey at a dose of 1.0 (ug/eye); type: functional, Cercopithecidae; how it was run: as §4

Row | SMILES | Imax (Felis catus [1]) [mmHg] | Imax (Felis catus [3]) [mmHg] | Irritation (Felis catus [4]) [arbitrary units] | Irritation (Felis catus [6]) [arbitrary units] | Pmax (Felis catus [7]) [mm] | Pmax (Felis catus [9]) [mm] | I ABC (Felis catus [10]) | I ABC (Felis catus [11]) | P ABC (Felis catus [12]) | P ABC (Felis catus [14]) | Hmax (Oryctolagus cuniculus [17]) | H ABC (Oryctolagus cuniculus [19]) | I ABC (Monkey [21]) | Imax (Monkey [23]) [mmHg] | EC50 (Felis catus [24]; Felis catus, Sphincter muscle) [nM] | also measured
1 | CC(C)OC(=O)CCC/C=C\C[C@@H]1[C@@H](/C=C/[C@H](O)CCc2ccc(Br)cc2)[C@H](O)C[C@@H]1O | -1 | <-2 | 0.5 | 0.2 | < -2.2 | -0.7 | -14 | <-17 | -27 | -2.2 | <0.7 | 0.6 |  |  |  | Imax (Felis catus [2]): <-2 mmHg; Irritation (Felis catus [5]): 0 arbitrary units; Pmax (Felis catus [8]): < -2.3 mm; P ABC (Felis catus [13]): -23; I ABC (Felis catus [15]): -10; Hmax (Oryctolagus cuniculus [16]): 0.2; H ABC (Oryctolagus cuniculus [18]): 0.3
2 | CC(C)OC(=O)CCC/C=C\C[C@@H]1[C@@H](/C=C/[C@@H](O)CCc2ccc(-c3ccccc3)cc2)[C@H](O)C[C@@H]1O | -1 | <-6 | 0.8 | 1.6 | < -1.5 | -0.8 | -10 | <-99.3 | <-18.3 | <-4.9 | <0.4 | 1.2 | 3 | <0.8 |  | I ABC (Monkey [20]): <6.1; Imax (Monkey [22]): <1.4 mmHg; Hmax (Oryctolagus cuniculus [16]): 0.2; H ABC (Oryctolagus cuniculus [18]): 0.2
3 | CCCCC[C@H](O)/C=C/[C@@H]1[C@@H](C/C=C\CCCC(=O)O)[C@@H](O)C[C@H]1O [DINOPROST] |  |  |  |  |  |  |  |  |  |  |  |  |  |  | 6.7 | 
4 | CC(C)OC(=O)CCC/C=C\C[C@@H]1[C@@H](/C=C/[C@@H](O)CCc2cccc(Br)c2)[C@H](O)C[C@@H]1O | -1 | -2.7 | 0.2 | 0.3 | < 6.3 | < -6.8 | -12.9 | -42.5 | <-99 | <-125 | <1.5 | 4.8 | -6.5 | -2 |  | Imax (Felis catus [2]): <-3.3 mmHg; Irritation (Felis catus [5]): 0.2 arbitrary units; Pmax (Felis catus [8]): < -6.7 mm; P ABC (Felis catus [13]): <-138; I ABC (Felis catus [15]): <-49
5 | O=C(O)CCC/C=C\C[C@@H]1[C@@H](/C=C/C(O)CCc2cccc(Br)c2)[C@H](O)C[C@@H]1O (stereo partly specified) |  |  |  |  |  |  |  |  |  |  |  |  |  |  |  | EC50 (Felis catus [24]): 33 nM and 4.9 nM
6 | O=C(O)CCC/C=C\C[C@@H]1[C@@H](/C=C/[C@H](O)CCc2ccc(Br)cc2)[C@H](O)C[C@@H]1O |  |  |  |  |  |  |  |  |  |  |  |  |  |  | 2100 | 
7 | Cc1cccc(CCC(O)/C=C/[C@@H]2[C@@H](C/C=C\CCCC(=O)O)[C@@H](O)C[C@H]2O)c1 (stereo partly specified) |  |  |  |  |  |  |  |  |  |  |  |  |  |  | 4.3 | 
8 | CC(C)OC(=O)CCC/C=C\C[C@@H]1[C@@H](/C=C/[C@@H](O)CCc2ccccc2)[C@H](O)C[C@@H]1O | 2.7 |  | 0 |  | < 9.7 |  | <36.9 |  | -126 |  | <1.5 | <-4 | -5.9 | -2.9 |  | Imax (Monkey [25]): <-3.3 mmHg; I ABC (Monkey [26]): <-5.8
